Assay results as given in ChEMBL document CHEMBL3758103, “Anti-herpetic and anti-dengue activity of abietane ferruginol analogues synthesized from (+)-dehydroabietylamine” (Eur J Med Chem, 2016).
Active and inactive are the calls of the source. The calls are words filed in the database; no cut-off is given here.

Experiments:
HeLa [1] = assay: Cytotoxicity against human HeLa cells assessed as cell growth inhibition after 48 hrs by MTT assay; assay type: functional, cell-based
How it was run: (§1)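 MTT assay. Vero and HeLa cells plated at 2.0 × 10^4/well and preincubated 24 h; Jurkat and U937 plated at 3.0 × 10^4/well. Compounds were applied 48 h at 37 °C, 5% CO2, with 0.05% DMSO. Absorbance read at 570 nm and IC50 taken by linear regression. Values are the geometric mean of two experiments in quadruplicate.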

Jurkat [2] = assay: Cytotoxicity against human Jurkat cells assessed as cell growth inhibition after 48 hrs by MTT assay; assay type: functional, cell-based; how it was run: as §1
[3] = Cytotoxicity against human U937 cells assessed as cell growth inhibition after 48 hrs by MTT assay; assay type: functional, cell-based; settings: U-937, 48 h; how it was run: as §1
Fusarium oxysporum = assay: Antifungal activity against Fusarium oxysporum ATCC 48112 assessed as microbial growth inhibition after 48 hrs by microdilution assay; assay type: functional, organism-based
How it was run: (§2)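 Broth microdilution under CLSI M38-A with modifications, in duplicate, at final compound concentrations of 50–3.125 μg/mL. […] Values are the geometric mean of duplicate tests in three assays. Assay DMSO was 0.05%.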

Aspergillus fumigatus = assay: Antifungal activity against Aspergillus fumigatus ATCC 204305 assessed as microbial growth inhibition by microdilution assay; assay type: functional, organism-based; how it was run: as §2
Aspergillus flavus = assay: Antifungal activity against Aspergillus flavus ATCC 204304 assessed as microbial growth inhibition by microdilution assay; assay type: functional, organism-based; how it was run: as §2
Aspergillus terreus = assay: Antifungal activity against Aspergillus terreus CDC 317 assessed as microbial growth inhibition by microdilution assay; assay type: functional, organism-based; how it was run: as §2
Candida albicans = assay: Antifungal activity against Candida albicans […] assessed as microbial growth inhibition after 24 hrs by microdilution assay; assay type: functional, organism-based
How it was run: (§3)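 Yeast microdilution by the AFST-EUCAST method at an inoculum of 1–5 × 10^5 CFU/mL, final compound concentrations 50–3.125 μg/mL, in duplicate. MIC is the lowest concentration giving 90% growth reduction after 24 h at 35 °C. Untreated inoculum served as negative control. Values are the geometric mean of duplicate tests in three assays.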

Candida parapsilosis = assay: Antifungal activity against Candida parapsilosis ATCC 22019 assessed as microbial growth inhibition after 24 hrs by microdilution assay; assay type: functional, organism-based; how it was run: as §3
Candida tropicalis = assay: Antifungal activity against Candida tropicalis ATCC 200956 assessed as microbial growth inhibition after 24 hrs by microdilution assay; assay type: functional, organism-based; how it was run: as §3
Vero [4] = assay: Cytotoxicity against African green monkey Vero cells assessed as cell growth inhibition after 48 hrs by MTT assay; assay type: cell-based; settings: Chlorocebus sabaeus; how it was run: as §1
Jurkat [5] = assay: Selectivity index, ratio of IC50 for African green monkey Vero cells to IC50 for human Jurkat cells; assay type: functional
How it was run: (§4)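 SI calculated as Vero IC50 divided by HeLa, Jurkat or U937 IC50, all from the 48 h MTT assay.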

Vero [6] = assay: Selectivity index, ratio of IC50 for African green monkey Vero cells to IC50 for human U937 cells; assay type: functional; how it was run: as §4
HeLa [7] = assay: Selectivity index, ratio of IC50 for African green monkey Vero cells to IC50 for human HeLa cells; assay type: functional; how it was run: as §4
Human alphaherpesvirus 1 [8] = assay: Antiviral activity against HHV1 CDC Atlanta infected in African green monkey Vero cells assessed as reduction of viral titer at maximal non-toxic concentration after 48 hrs by crystal violet staining assay relative to control; assay type: functional
How it was run: (§5)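 End-point titration on Vero monolayers (2.0 × 10^4 cells/well, ≥80% confluent) with 10 TCID50 virus. Virus–compound mixtures (6.25–50 μg/mL) in DMEM/2% FBS with CMC (1% for HHV-1, 0.5% for HHV-2) were held 15 min at room temperature. Incubation was 48 h (HHV-1) or 72 h (HHV-2) at 37 °C, then formaldehyde/crystal violet staining and plaque counting. Read-out is the viral titer reduction factor. Two experiments in quadruplicate.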

Human alphaherpesvirus 2 [9] = assay: Antiviral activity against HHV-2 VR-734-G infected in African green monkey Vero cells assessed as reduction of viral titer at maximal non-toxic concentration after 72 hrs by crystal violet staining assay relative to control; assay type: functional; how it was run: as §5
Human alphaherpesvirus 2 [10] = assay: Antiviral activity against HHV-2 VR-734-G infected in African green monkey Vero cells assessed as maximal non toxic concentration causing reduction of viral titer after 72 hrs by crystal violet staining assay; assay type: functional; how it was run: as §5
Vero [11] = assay: Cytotoxicity against African green monkey Vero cells assessed as inhibition of cell proliferation after 72 hrs; assay type: cell-based; settings: Chlorocebus sabaeus
Human alphaherpesvirus 1 [12] = assay: Antiviral activity against HHV-1 CDC Atlanta infected in African green monkey Vero cells assessed as reduction in plaque formation administered post viral infection after 72 hrs by crystal violet staining technique; assay type: functional, organism-based; settings: Human alphaherpesvirus 1, CDC Atlanta, Vero, 72 h; read-out: EC50
How it was run: (§6)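 Plaque reduction on Vero monolayers (2.5 × 10^4 cells/well) infected with 100 PFU/well. Pre-infection arm: virus–compound mixture added for 1 h at 37 °C, PBS wash, then CMC overlay. Post-infection arm: virus adsorbed 1 h, washed, then compound given in CMC. CMC was 1% for HHV-1, 0.75% for HHV-2 and 2% for DENV-2. Plates ran 72 h (HHV) or 8 days (DENV-2) before crystal violet staining. EC50 came from linear regression over ≥4 dilutions in quadruplicate.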

Human alphaherpesvirus 2 [13] = assay: Antiviral activity against HHV-2 VR-734-G infected in African green monkey Vero cells assessed as reduction in plaque formation administered post viral infection after 72 hrs by crystal violet staining technique; assay type: functional, organism-based; settings: Human alphaherpesvirus 2, VR-734-G; how it was run: as §6

SMILES	IC50 (HeLa [1])	IC50 (Jurkat [2])	IC50 [3]	Activity (Fusarium oxysporum)	Activity (Aspergillus fumigatus)	Activity (Aspergillus flavus)	Activity (Aspergillus terreus)	Activity (Candida albicans)	Activity (Candida parapsilosis)	Activity (Candida tropicalis)	IC50 (Vero [4])	Ratio IC50 (Jurkat [5])	Ratio IC50 (Vero [6])	Ratio IC50 (HeLa [7])	fold change (FC) (Human alphaherpesvirus 1 [8])	fold change (FC) (Human alphaherpesvirus 2 [9])	MNTD (Human alphaherpesvirus 2 [10])	IC50 (Vero [11])	EC50 (Human alphaherpesvirus 1 [12])	EC50 (Human alphaherpesvirus 2 [13])
CC(=O)Oc1cc2c(cc1C(C)C)CC[C@H]1[C@](C)(CN3C(=O)c4ccccc4C3=O)CCC[C@]21C	> 50 µM	> 50 µM	> 50 µM	inactive	inactive	inactive	inactive	inactive	inactive	inactive										
COc1cccc2c1C(=O)c1c(O)c3c(c(O)c1C2=O)C[C@@](O)(C(=O)CO)C[C@@H]3O[C@H]1C[C@H](N)[C@H](O)[C@H](C)O1 [DOXORUBICIN]	0.834 µM	0.012 µM	0.077 µM								1.93 µM									
Cc1ccc(S(=O)(=O)NC[C@]2(C)CCC[C@]3(C)c4cc(O)c(C(C)C)cc4CC[C@@H]23)cc1	> 50 µM	30.9 µM	36 µM	inactive	inactive	inactive	inactive	inactive	inactive	inactive	82.5 µM	2.7	2.3							
CC(C)c1cc2c(cc1O)[C@@]1(C)CCCC(C)(C)[C@@H]1CC2 [FERRUGINOL]	64.9 µM	48.2 µM	21.3 µM	inactive	inactive	inactive	inactive	inactive	inactive	inactive	90.4 µM	1.9	4.2	1.4						
Nc1nc2c(ncn2COCCO)c(=O)[nH]1 [ACYCLOVIR]															10000	1000	6.7 µM	> 1700 µM	2.2 µM	0.27 µM
CC(=O)Oc1cc2c(cc1C(C)C)/C(=N\S(=O)(=O)c1ccc(C)cc1)C[C@H]1[C@](C)(CN3C(=O)c4c(Cl)c(Cl)c(Cl)c(Cl)c4C3=O)CCC[C@]21C	> 30 µM	> 30 µM	> 30 µM	inactive	inactive	inactive	inactive	inactive	inactive	inactive										
CC(C)c1cc2c(cc1O)[C@@]1(C)CCC[C@@](C)(CN)[C@@H]1CC2	> 80 µM	49.4 µM	> 80 µM	inactive	inactive	inactive	inactive	inactive	inactive	inactive	39.8 µM	0.8								
CC(=O)Oc1cc2c(cc1C(C)C)CC[C@H]1[C@](C)(CN3C(=O)c4c(Cl)c(Cl)c(Cl)c(Cl)c4C3=O)CCC[C@]21C	> 40 µM	> 40 µM	> 40 µM	inactive	inactive	inactive	inactive	inactive	inactive	inactive										
CC(=O)O[C@H]1C(=O)[C@@]2(C)[C@H]([C@H](OC(=O)c3ccccc3)[C@]3(O)C[C@H](OC(=O)[C@H](O)[C@@H](NC(=O)c4ccccc4)c4ccccc4)C(C)=C1C3(C)C)[C@]1(OC(C)=O)CO[C@@H]1C[C@@H]2O [PACLITAXEL]	0.099 µM	0.0005 µM									0.65 µM									
CC(C)c1cc2c(cc1O)[C@@]1(C)CCC[C@@](C)(CN3C(=O)c4c(Cl)c(Cl)c(Cl)c(Cl)c4C3=O)[C@@H]1CC2	29 µM	21.9 µM	> 40 µM	inactive	inactive	inactive	inactive	inactive	inactive	inactive	267 µM	12.2		9.2						
CC(=O)Oc1cc2c(cc1C(C)C)C(=O)C[C@H]1[C@](C)(CN3C(=O)c4c(Cl)c(Cl)c(Cl)c(Cl)c4C3=O)CCC[C@]21C	7.3 µM	12.3 µM	8.3 µM	inactive	inactive	inactive	inactive	inactive	inactive	inactive	> 320 µM	>26	>38.5	>43.8						
